Results on one compound are retold here after ChEMBL document CHEMBL4321796, “Proteolysis Targeting Chimeras for the Selective Degradation of Mcl-1/Bcl-2 Derived from Nonselective Target Binding Ligands” (J Med Chem, 2019).

The target of test [1] is Protein cereblon/E3 ubiquitin-protein ligase Mdm2 (Homo sapiens) (UniProt Q00987+Q96SW2). Description: Induction of CRBN-mediated MDM2 degradation in human HeLa cells at 10 uM incubated for 12 hrs by Western blot analysis. Format: cell-based. (In western blotting, separated proteins are transferred to a membrane and probed.)
Protein cereblon/E3 ubiquitin-protein ligase Mdm2 (Homo sapiens), sequence (Q00987 whole entry, looked up): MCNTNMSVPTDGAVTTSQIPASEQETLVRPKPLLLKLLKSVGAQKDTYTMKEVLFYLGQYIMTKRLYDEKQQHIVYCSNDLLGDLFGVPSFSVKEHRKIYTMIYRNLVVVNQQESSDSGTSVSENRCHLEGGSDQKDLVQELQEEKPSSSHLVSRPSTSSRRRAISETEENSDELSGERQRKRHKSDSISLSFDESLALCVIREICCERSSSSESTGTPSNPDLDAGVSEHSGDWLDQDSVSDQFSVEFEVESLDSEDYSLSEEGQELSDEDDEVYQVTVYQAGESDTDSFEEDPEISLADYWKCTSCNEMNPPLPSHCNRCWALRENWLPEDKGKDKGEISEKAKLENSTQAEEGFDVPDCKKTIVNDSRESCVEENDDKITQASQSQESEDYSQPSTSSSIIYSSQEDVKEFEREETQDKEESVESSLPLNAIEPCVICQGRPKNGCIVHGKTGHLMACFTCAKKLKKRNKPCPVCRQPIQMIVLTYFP
Protein cereblon/E3 ubiquitin-protein ligase Mdm2 (Homo sapiens), sequence (Q96SW2 whole entry, looked up): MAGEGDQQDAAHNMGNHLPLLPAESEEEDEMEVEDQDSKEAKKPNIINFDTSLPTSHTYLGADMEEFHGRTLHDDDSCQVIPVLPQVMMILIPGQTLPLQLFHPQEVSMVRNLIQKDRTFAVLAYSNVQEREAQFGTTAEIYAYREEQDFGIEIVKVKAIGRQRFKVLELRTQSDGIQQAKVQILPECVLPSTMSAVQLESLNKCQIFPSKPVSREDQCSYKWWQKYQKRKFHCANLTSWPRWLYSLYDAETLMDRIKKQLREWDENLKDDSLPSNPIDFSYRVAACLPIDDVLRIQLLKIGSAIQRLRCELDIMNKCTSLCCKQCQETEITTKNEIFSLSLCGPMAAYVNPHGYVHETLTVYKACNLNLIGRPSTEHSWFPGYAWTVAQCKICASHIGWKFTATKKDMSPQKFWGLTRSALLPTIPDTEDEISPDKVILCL
Test [2] deals with Protein cereblon/Bcl-2-like protein 1 (Homo sapiens) (UniProt Q07817+Q96SW2). Description: Induction of CRBN-mediated Bcl-xl degradation in human HeLa cells at 10 uM incubated for 12 hrs by Western blot analysis. The test is classed as cell-based.
Protein cereblon/Bcl-2-like protein 1 (Homo sapiens), sequence (Q07817 whole entry, looked up, the tested form may be a part): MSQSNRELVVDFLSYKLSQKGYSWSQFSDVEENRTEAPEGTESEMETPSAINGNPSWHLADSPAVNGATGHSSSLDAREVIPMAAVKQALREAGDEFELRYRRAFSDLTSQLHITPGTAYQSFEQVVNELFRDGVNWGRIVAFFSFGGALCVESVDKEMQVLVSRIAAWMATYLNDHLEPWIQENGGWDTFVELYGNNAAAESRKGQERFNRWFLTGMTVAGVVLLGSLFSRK
Protein cereblon/Bcl-2-like protein 1 (Homo sapiens), sequence (Q96SW2 whole entry, looked up, the tested form may be a part): as the sequence (Q96SW2 whole entry, looked up) above
Test [3] concerns the target Induced myeloid leukemia cell differentiation protein Mcl-1 (Homo sapiens, UniProt Q07820). In words: Inhibition of biotinylated Bim peptide (81 to 106 residues) binding to His-tagged human Mcl-1 expressed in Escherichia coli BL21 (DE3) cells preincubated for 1 hr followed by biotinylated Bim peptide addition measured after 2 hrs by ELISA. The gist of the method:
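Inhibitor serially diluted (100–0.1 µM) from 10 mM DMSO stock, preincubated 1 h with 200 nM His-tagged protein in PBS (final DMSO 4%), then added 2 h to streptavidin plates holding biotin-Bim (plated at 0.09 mg/mL). Incubations at 4 °C. Detection with HRP anti-His, TMB 30 min, H2SO4 stop, A450. IC50 averaged from three independent experiments, with SD.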
Background: An ELISA detects its analyte on a solid surface through an enzyme-linked reagent.

Test [4] addresses T1, Protein cereblon/Induced myeloid leukemia cell differentiation protein Mcl-1 (Homo sapiens, UniProt Q07820+Q96SW2). Description: Induction of CRBN-mediated Mcl-1 degradation in human HeLa cells assessed as relative abundance at 10 uM after 12 hrs by Western blot analysis (reference value: 1). Format: cell-based.
Target sequence in this assay (Q07820 whole entry, looked up): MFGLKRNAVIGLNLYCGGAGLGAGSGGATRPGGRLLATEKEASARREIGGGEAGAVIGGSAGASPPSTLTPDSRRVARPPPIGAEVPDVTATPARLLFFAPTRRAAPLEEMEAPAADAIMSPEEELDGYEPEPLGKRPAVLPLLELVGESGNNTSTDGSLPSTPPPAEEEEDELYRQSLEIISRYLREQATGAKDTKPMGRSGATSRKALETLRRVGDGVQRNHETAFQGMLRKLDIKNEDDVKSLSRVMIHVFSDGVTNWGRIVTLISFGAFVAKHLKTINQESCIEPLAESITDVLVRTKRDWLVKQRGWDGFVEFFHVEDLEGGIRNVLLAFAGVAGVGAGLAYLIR
Target sequence in this assay (Q96SW2 whole entry, looked up): as the sequence (Q96SW2 whole entry, looked up) above
Test [5] concerns the target T2, Protein cereblon/Apoptosis regulator Bcl-2 (Homo sapiens, UniProt P10415+Q96SW2). Description: Induction of CRBN-mediated Bcl-2 degradation in human HeLa cells assessed as relative abundance at 10 uM after 12 hrs by Western blot analysis (reference value: 1). Format: cell-based.
Test [6] addresses T2, Protein cereblon/Apoptosis regulator Bcl-2. In words: Induction of CRBN-mediated Bcl-2 degradation in human HeLa cells assessed as relative abundance at 1 uM after 12 hrs by Western blot analysis (reference value: 1). The test is classed as cell-based.
Test [7] has as its target T1, Protein cereblon/Induced myeloid leukemia cell differentiation protein Mcl-1. In words: Induction of CRBN-mediated Mcl-1 degradation in human HeLa cells assessed as Mcl-1 level at 10 uM after 12 hrs by Western blot analysis relative to control. Format: cell-based.
Target sequence in this assay (Q07820 whole entry, looked up): as the sequence (Q07820 whole entry, looked up) above
Target sequence in this assay (Q96SW2 whole entry, looked up): as the sequence (Q96SW2 whole entry, looked up) above
In test [8] the target is T2, Protein cereblon/Apoptosis regulator Bcl-2. In words: Induction of CRBN-mediated Bcl-2 degradation in human HeLa cells assessed as relative abundance at 3 uM after 12 hrs by Western blot analysis (reference value: 1). Format: cell-based.
The target is the same in test [9]. In words: Induction of CRBN-mediated Bcl-2 degradation in human HeLa cells assessed as relative abundance at 0.3 uM after 12 hrs by Western blot analysis (reference value: 1). The test is classed as cell-based.
Test [10] has as its target T1, Protein cereblon/Induced myeloid leukemia cell differentiation protein Mcl-1. Description: Induction of CRBN-mediated Mcl-1 degradation in human HeLa cells assessed as relative abundance at 10 uM measured at 4 hrs by Western blot analysis (reference value: 1). The test is classed as cell-based. In outline: (§1)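 HeLa cells in DMEM with 10% FBS, exposed to 10 µM compound over a 0–24 h time course. Mcl-1 and Bcl-2 detected by immunoblot (NP-40 lysis, BCA-equalized SDS-PAGE, PVDF, ECL) and quantified relative to DMSO control; mean ± s.d., n=3 independent samples.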
Target sequence in this assay (Q07820 whole entry, looked up): as the sequence (Q07820 whole entry, looked up) above
Target sequence in this assay (Q96SW2 whole entry, looked up): as the sequence (Q96SW2 whole entry, looked up) above

The target is the same in test [11]. Description: Induction of CRBN-mediated Mcl-1 degradation in human HeLa cells assessed as relative abundance at 10 uM measured at 16 hrs by Western blot analysis (reference value: 1). The test is classed as cell-based. The gist of the method: as §1
Target sequence in this assay (Q07820 whole entry, looked up): as the sequence (Q07820 whole entry, looked up) above
Target sequence in this assay (Q96SW2 whole entry, looked up): as the sequence (Q96SW2 whole entry, looked up) above
The target is the same in test [12]. In words: Induction of CRBN-mediated Mcl-1 degradation in human HeLa cells assessed as relative abundance at 10 uM measured at 20 hrs by Western blot analysis (reference value: 1). The test is classed as cell-based. The gist of the method: as §1
Target sequence in this assay (Q07820 whole entry, looked up): as the sequence (Q07820 whole entry, looked up) above
Target sequence in this assay (Q96SW2 whole entry, looked up): as the sequence (Q96SW2 whole entry, looked up) above
For test [13] the target is unchanged. In words: Induction of CRBN-mediated Mcl-1 degradation in human HeLa cells assessed as relative abundance at 10 uM measured at 24 hrs by Western blot analysis (reference value: 1). Format: cell-based. The gist of the method:
as §1
Target sequence in this assay (Q07820 whole entry, looked up): as the sequence (Q07820 whole entry, looked up) above
Target sequence in this assay (Q96SW2 whole entry, looked up): as the sequence (Q96SW2 whole entry, looked up) above

The target of test [14] is T2, Protein cereblon/Apoptosis regulator Bcl-2. In words: Induction of CRBN-mediated Bcl-2 degradation in human HeLa cells assessed as relative abundance at 10 uM measured at 2 hrs by Western blot analysis (reference value: 1). Format: cell-based. The gist of the method:
as §1

For test [15] the target is unchanged. Description: Induction of CRBN-mediated Bcl-2 degradation in human HeLa cells assessed as relative abundance at 10 uM measured at 8 hrs by Western blot analysis (reference value: 1). The test is classed as cell-based. In outline: as §1
For test [16] the target is unchanged. Description: Induction of CRBN-mediated Bcl-2 degradation in human HeLa cells assessed as relative abundance at 10 uM measured at 16 hrs by Western blot analysis (reference value: 1). The test is classed as cell-based. In outline:
as §1

Test [17] shares this target. Description: Induction of CRBN-mediated Bcl-2 degradation in human HeLa cells assessed as relative abundance at 10 uM measured at 24 hrs by Western blot analysis (reference value: 1). The test is classed as cell-based. In outline: as §1
The target in test [18] is T1, Protein cereblon/Induced myeloid leukemia cell differentiation protein Mcl-1. Description: Induction of CRBN-mediated Mcl-1 degradation in human HeLa cells assessed as Mcl-1 removal activity measured at 12 hrs by Western blot analysis. Format: cell-based.
Target sequence in this assay (Q07820 whole entry): as the sequence (Q07820 whole entry, looked up) above
Target sequence in this assay (Q96SW2 whole entry): as the sequence (Q96SW2 whole entry, looked up) above
The subject of another test is HeLa. Description: Induction of CRBN-mediated tubulin degradation in human HeLa cells at 10 uM incubated for 12 hrs by Western blot analysis. The test is classed as cell-based. In outline: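 HeLa cells (DMEM, 10% FBS, 37 °C, 5% CO2) treated 12 h with compound (10 µM, or 0–10 µM gradient; time course 0–24 h at 10 µM). Lysis in NP-40 buffer with protease inhibitors, equal protein loaded for SDS-PAGE and immunoblotting. Bands quantified relative to DMSO control. n=3 independent samples.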

Test [19] has as its target T1, Protein cereblon/Induced myeloid leukemia cell differentiation protein Mcl-1. Description: Induction of CRBN-mediated Mcl-1 degradation in human HeLa cells at 10 uM pretreated with proteasome inhibitor MG-132 followed by compound addition by Western blot analysis. The test is classed as cell-based.
The target is the same in test [20]. In words: Induction of CRBN-mediated Mcl-1 degradation in human HeLa cells at 10 uM pretreated with CRBN inhibitor pomalidomide followed by compound addition by Western blot analysis. The test is classed as cell-based.
For test [21] the target is unchanged. In words: Protac activity at CRBN/Mcl-1 in human HeLa cell lysates assessed as ternary complex formation by Western blot analysis based pull-down assay. The test is classed as subcellular. The conditions noted are these: Lysate. The gist of the method:
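HeLa lysate (25×10^6 cells, 1% Triton X-100 IP buffer), 1 mg total protein, incubated overnight with 1 µg CRBN antibody across a compound concentration gradient. Capture on protein A+G agarose, three Triton washes, boiled in loading buffer. Mcl-1, Bcl-2 and CRBN detected by immunoblotting. n=3 independent samples.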

The test system of test [22] is NCI-H23. Description: Cytotoxicity against human H23 cells incubated for 24 hrs by CCK8 assay. The test is classed as functional, cell-based. In outline: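 H23 cells seeded at 4 × 10^4 per mL in RPMI with 10% FBS, L-glutamine and pen/strep. Treated 24 h at various concentrations or with DMSO vehicle (0.05%). Viability read by CCK8 and normalized against cell-free background and untreated cultures; mean ± s.e.m., n=3.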

In test [23] the test system is NCI-H23. In words: Cytotoxicity against human H23 cells assessed as effect on PARP cleavage at 0.3 to 10 uM incubated for 12 hrs by Western blot analysis. The test is classed as functional, cell-based. In outline: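 H23 cells grown in RPMI1640 with 10% FBS at 37°C, 5% CO2, treated 12 h over a concentration gradient. Mcl-1 and PARP cleavage read by immunoblot: NP-40 lysis buffer with protease inhibitors, BCA-normalized SDS-PAGE, PVDF, ECL detection; n=3 independent samples.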

Calls of active or inactive are those of the source. No cut-off for these calls is given here. Bounds are passed on as bounds.

T2 sequence (P10415 whole entry, looked up): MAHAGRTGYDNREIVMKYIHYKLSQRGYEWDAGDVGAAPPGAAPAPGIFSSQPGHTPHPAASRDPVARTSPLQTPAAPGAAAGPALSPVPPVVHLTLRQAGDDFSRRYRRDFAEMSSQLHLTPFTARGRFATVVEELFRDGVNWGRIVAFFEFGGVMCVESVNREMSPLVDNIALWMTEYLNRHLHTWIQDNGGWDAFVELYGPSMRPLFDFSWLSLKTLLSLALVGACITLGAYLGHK
T2 sequence (Q96SW2 whole entry, looked up): as the sequence (Q96SW2 whole entry, looked up) above
Induced myeloid leukemia cell differentiation protein Mcl-1, sequence (Q07820 whole entry, the tested form may be a part): as the sequence (Q07820 whole entry, looked up) above

`O=C(CCCCC(=O)NCCN1C(=O)c2cccc3c(Sc4ccc(Br)cc4)ccc(c23)C1=O)NCCCCCCNc1cccc2c1C(=O)N(C1CCC(=O)NC1=O)C2=O` (centres undefined): the result (in test [1]; in test [2]; in the test on HeLa; in test [19]; in test [20]) was inactive. Also, in [3], the IC50 (in general, the concentration at which inhibition is half-maximal) is 780 nM. The fold change (FC) in [4] was 0.1 to 0.2; in [5] it was 0.8 to 1; in test [6], 0.9 to 1; in [8], 1; in [9], 1; in [10] it was 1.1. Further, the fold change (FC) in [11] was 0.4; in [12], 0.8; in [13] it was 0.9; in test [14], 1.1; in [15], 1; in test [16], 1. In [17], the fold change (FC) is 0.9. The Activity in test [7] was less than 10%; in [21] it was “Dose-dependent effect”. Also, the DC50 (as a rule, the concentration giving 50% degradation) in [18] is 700 nM. The outcome in the test on NCI-H23 [22] and in the test on NCI-H23 [23] was Active.
